Assay results as given in ChEMBL document CHEMBL1240485, “Glycopeptide dendrimer colchicine conjugates targeting cancer cells” (Bioorg Med Chem, 2010).
Activity calls are given as the source filed them. The rule behind the calls is not given here. Bridge positions count the residues as written; N and C are the ends. Square brackets hold non-standard residues; d marks the D form. Peptide text beside a SMILES is read from it. I, II: the chains in the order shown. * marks the point of attachment. X1 = COc1cc2c(c(OC)c1OC)-c1ccc(OC)c(=O)cc1[C@@H](N(C(C)=O)C(=O)[C@H](CS)N*)CC2; X2 = O=C(CCS[C@@H]1O[C@H](CO)[C@H](O)[C@H](O)[C@H]1O)*; βGal = OC[C@H]1O[C@@H](*)[C@H](O)[C@@H](O)[C@H]1O; Dap = NC[C@H](N)C(=O)O; Mpa = O=C(O)CCS

Key:
MEF = test: Cytotoxicity against MEF cells assessed as dead cells at 5 uM after 48 hrs by visual cell counting under the microscope; details: mouse
Jurkat [1] = test: Cytotoxicity against human Jurkat cells assessed as dead cells at 5 uM after 48 hrs by propidium iodide-based FACS flow cytometry; assay type: functional
Method in brief: (§1)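 Jurkat cells were grown in RPMI with 10% FCS, penicillin/streptomycin and L-glutamine at 37 °C and 5% CO2. They were seeded at 50,000 cells/mL and cultured overnight, then given compound from sterile water stock and held 48 h. Propidium iodide was added 2 min before FACS (excitation 488 nm). Dead cells were counted at 5 µM final. LD50 was derived from dose–response curves.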

Jurkat [2] = test: Cytotoxicity against human Jurkat cells after 48 hrs; assay type: functional; details: read-out: LD50 (the source's name)
Method in brief: as §1

Jurkat [3] = test: Cytotoxicity against human Jurkat cells at 5 uM after 48 hrs; assay type: functional, cell-based
Method in brief: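 Jurkat cells (RPMI, 10% FCS, 37 °C, 5% CO2) seeded at 50,000 cells per mL, grown overnight, then dosed with colchicine–dendrimer conjugate at 5 μM final from sterile water stock. After 48 h, propidium iodide added 2 min before FACS (excitation 488 nm); dead vs healthy cells counted, reported as % dead cells.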

| Compound | Activity (MEF) | Activity (Jurkat [1]) | CC50 (Jurkat [2]) | Activity (Jurkat [3]) |
| --- | --- | --- | --- | --- |
| COc1cc2c(c(OC)c1OC)-c1ccc(OC)c(=O)cc1[C@@H](N(C(C)=O)C(=O)[C@H](CS)NC(=O)[C@H](CC(=O)O)NC(=O)[C@H](CC(C)C)NC(=O)[C@H](Cc1ccc(O)cc1)NC(=O)[C@@H](NC(=O)[C@H](CNC(=O)[C@H](C)NC(=O)[C@H](CO)NC(=O)[C@H](CC(=O)O)NC(=O)[C@H](Cc1ccccc1)NC(=O)CCS[C@@H]1O[C@H](CO)[C@H](O)[C@H](O)[C@H]1O)NC(=O)[C@H](C)NC(=O)[C@H](CO)NC(=O)[C@H](CC(=O)O)NC(=O)[C@H](Cc1ccccc1)NC(=O)CCS[C@@H]1O[C@H](CO)[C@H](O)[C@H](O)[C@H]1O)[C@@H](C)O)CC2 (I: [Mpa](βGal)FDSA[Dap]TYLD-X1 / II: [Mpa](βGal)FDSA; amide I:6-II:C) [listing 1 of 2 here] | 68% | – | – | – |
| COc1cc2c(c(OC)c1OC)-c1ccc(OC)c(=O)cc1[C@@H](N(C(C)=O)C(=O)[C@H](CS)NC(=O)[C@H](CC(=O)O)NC(=O)[C@H](CC(C)C)NC(=O)[C@H](Cc1ccc(O)cc1)NC(=O)[C@@H](NC(=O)[C@H](CNC(=O)[C@H](C)NC(=O)[C@H](CO)NC(=O)[C@H](CC(=O)O)NC(=O)[C@H](Cc1ccccc1)NC(=O)CCS[C@@H]1O[C@H](CO)[C@H](O)[C@H](O)[C@H]1O)NC(=O)[C@H](C)NC(=O)[C@H](CO)NC(=O)[C@H](CC(=O)O)NC(=O)[C@H](Cc1ccccc1)NC(=O)CCS[C@@H]1O[C@H](CO)[C@H](O)[C@H](O)[C@H]1O)[C@@H](C)O)CC2 (I: [Mpa](βGal)FDSA[Dap]TYLD-X1 / II: [Mpa](βGal)FDSA; amide I:6-II:C) [listing 2 of 2 here] | – | <=91% | 1.53 µM | – |
| COc1cc2c(c(OC)c1OC)-c1ccc(OC)c(=O)cc1[C@@H](N(C(C)=O)C(=O)[C@H](CS)NC(=O)[C@H](CC(=O)O)NC(=O)[C@H](CC(C)C)NC(=O)[C@H](Cc1ccc(O)cc1)NC(=O)[C@@H](NC(=O)[C@H](CNC(=O)[C@H](C)NC(=O)[C@H](CO)NC(=O)[C@H](CC(N)=O)NC(=O)[C@H](Cc1ccccc1)NC(=O)CCS[C@@H]1O[C@H](CO)[C@H](O)[C@H](O)[C@H]1O)NC(=O)[C@H](C)NC(=O)[C@H](CO)NC(=O)[C@H](CC(N)=O)NC(=O)[C@H](Cc1ccccc1)NC(=O)CCS[C@@H]1O[C@H](CO)[C@H](O)[C@H](O)[C@H]1O)[C@@H](C)O)CC2 (I: [Mpa](βGal)FNSA[Dap]TYLD-X1 / II: [Mpa](βGal)FNSA; amide I:6-II:C) [listing 1 of 2 here] | 6% | – | – | – |
| COc1cc2c(c(OC)c1OC)-c1ccc(OC)c(=O)cc1[C@@H](N(C(C)=O)C(=O)[C@H](CS)NC(=O)[C@H](CC(=O)O)NC(=O)[C@H](CC(C)C)NC(=O)[C@H](Cc1ccc(O)cc1)NC(=O)[C@@H](NC(=O)[C@H](CNC(=O)[C@H](C)NC(=O)[C@H](CO)NC(=O)[C@H](CC(N)=O)NC(=O)[C@H](Cc1ccccc1)NC(=O)CCS[C@@H]1O[C@H](CO)[C@H](O)[C@H](O)[C@H]1O)NC(=O)[C@H](C)NC(=O)[C@H](CO)NC(=O)[C@H](CC(N)=O)NC(=O)[C@H](Cc1ccccc1)NC(=O)CCS[C@@H]1O[C@H](CO)[C@H](O)[C@H](O)[C@H]1O)[C@@H](C)O)CC2 (I: [Mpa](βGal)FNSA[Dap]TYLD-X1 / II: [Mpa](βGal)FNSA; amide I:6-II:C) [listing 2 of 2 here] | – | 19% | 5.52 µM | – |
| COc1cc2c(c(OC)c1OC)-c1ccc(OC)c(=O)cc1[C@@H](N(C(C)=O)C(=O)[C@H](CS)NC(=O)[C@H](CCCCNC(=O)CCS[C@@H]1O[C@H](CO)[C@H](O)[C@H](O)[C@H]1O)NC(=O)[C@H](Cc1ccccc1)NC(=O)[C@H](CCCNC(=N)N)NC(=O)[C@H](CC(N)=O)NC(=O)[C@H](CNC(=O)[C@@H](NC(=O)[C@H](CCC(=O)O)NC(=O)[C@H](CC(=O)O)NC(=O)CNC(=O)CCS[C@@H]1O[C@H](CO)[C@H](O)[C@H](O)[C@H]1O)[C@@H](C)O)NC(=O)[C@@H](NC(=O)[C@H](CCC(=O)O)NC(=O)[C@H](CC(=O)O)NC(=O)CNC(=O)CCS[C@@H]1O[C@H](CO)[C@H](O)[C@H](O)[C@H]1O)[C@@H](C)O)CC2 (I: [Mpa](βGal)GDET[Dap]NRFK(X2)-X1 / II: [Mpa](βGal)GDET; amide I:6-II:C) | – | – | – | inactive |
| COc1cc2c(c(OC)c1OC)-c1ccc(OC)c(=O)cc1[C@@H](N(C(C)=O)C(=O)[C@H](CS)NC(=O)[C@H](CCCCNC(=O)CCS[C@@H]1O[C@H](CO)[C@H](O)[C@H](O)[C@H]1O)NC(=O)[C@H](Cc1ccccc1)NC(=O)[C@H](CCCNC(=N)N)NC(=O)[C@H](CC(N)=O)NC(=O)[C@H](CNC(=O)[C@@H](NC(=O)[C@H](CCC(=O)O)NC(=O)[C@H](CC(N)=O)NC(=O)CNC(=O)CCS[C@@H]1O[C@H](CO)[C@H](O)[C@H](O)[C@H]1O)[C@@H](C)O)NC(=O)[C@@H](NC(=O)[C@H](CCC(=O)O)NC(=O)[C@H](CC(N)=O)NC(=O)CNC(=O)CCS[C@@H]1O[C@H](CO)[C@H](O)[C@H](O)[C@H]1O)[C@@H](C)O)CC2 (I: [Mpa](βGal)GNET[Dap]NRFK(X2)-X1 / II: [Mpa](βGal)GNET; amide I:6-II:C) | – | – | – | inactive |
| COc1cc2c(c(OC)c1OC)-c1ccc(OC)c(=O)cc1[C@@H](N(C(C)=O)C(=O)[C@H](CS)NC(=O)[C@H](CC(=O)O)NC(=O)[C@H](Cc1cnc[nH]1)NC(=O)[C@H](CCCNC(=N)N)NC(=O)[C@@H](NC(=O)[C@H](CNC(=O)[C@H](C)NC(=O)[C@H](Cc1cnc[nH]1)NC(=O)[C@H](CCCNC(=N)N)NC(=O)CNC(=O)CCS[C@@H]1O[C@H](CO)[C@H](O)[C@H](O)[C@H]1O)NC(=O)[C@H](C)NC(=O)[C@H](Cc1cnc[nH]1)NC(=O)[C@H](CCCNC(=N)N)NC(=O)CNC(=O)CCS[C@@H]1O[C@H](CO)[C@H](O)[C@H](O)[C@H]1O)[C@@H](C)O)CC2 (I: [Mpa](βGal)GRHA[Dap]TRHD-X1 / II: [Mpa](βGal)GRHA; amide I:6-II:C) [listing 1 of 2 here] | 51% | – | – | – |
| COc1cc2c(c(OC)c1OC)-c1ccc(OC)c(=O)cc1[C@@H](N(C(C)=O)C(=O)[C@H](CS)NC(=O)[C@H](CC(=O)O)NC(=O)[C@H](Cc1cnc[nH]1)NC(=O)[C@H](CCCNC(=N)N)NC(=O)[C@@H](NC(=O)[C@H](CNC(=O)[C@H](C)NC(=O)[C@H](Cc1cnc[nH]1)NC(=O)[C@H](CCCNC(=N)N)NC(=O)CNC(=O)CCS[C@@H]1O[C@H](CO)[C@H](O)[C@H](O)[C@H]1O)NC(=O)[C@H](C)NC(=O)[C@H](Cc1cnc[nH]1)NC(=O)[C@H](CCCNC(=N)N)NC(=O)CNC(=O)CCS[C@@H]1O[C@H](CO)[C@H](O)[C@H](O)[C@H]1O)[C@@H](C)O)CC2 (I: [Mpa](βGal)GRHA[Dap]TRHD-X1 / II: [Mpa](βGal)GRHA; amide I:6-II:C) [listing 2 of 2 here] | – | 91% | 1.5 µM | – |
| CC[C@H](C)[C@H](NC(=O)[C@@H]1CCCN1C(=O)[C@H](CNC(=O)[C@@H]1CCCN1C(=O)CNC(=O)[C@H](CC(=O)O)NC(=O)[C@H](CCCCNC(=O)CCS[C@@H]1O[C@H](CO)[C@H](O)[C@H](O)[C@H]1O)NC(=O)CCS[C@@H]1O[C@H](CO)[C@H](O)[C@H](O)[C@H]1O)NC(=O)[C@@H]1CCCN1C(=O)CNC(=O)[C@H](CC(=O)O)NC(=O)[C@H](CCCCNC(=O)CCS[C@@H]1O[C@H](CO)[C@H](O)[C@H](O)[C@H]1O)NC(=O)CCS[C@@H]1O[C@H](CO)[C@H](O)[C@H](O)[C@H]1O)C(=O)N[C@@H](CCC(=O)O)C(=O)N[C@H](C(=O)N[C@@H](CS)C(=O)N(C(C)=O)[C@H]1CCc2cc(OC)c(OC)c(OC)c2-c2ccc(OC)c(=O)cc21)C(C)C (I: [Mpa](βGal)K(X2)DGP[Dap]PIEV-X1 / II: [Mpa](βGal)K(X2)DGP; amide I:6-II:C) | – | – | – | inactive |
| CC[C@H](C)[C@H](NC(=O)[C@@H]1CCCN1C(=O)[C@H](CNC(=O)[C@@H]1CCCN1C(=O)CNC(=O)[C@H](CC(N)=O)NC(=O)[C@H](CCCCNC(=O)CCS[C@@H]1O[C@H](CO)[C@H](O)[C@H](O)[C@H]1O)NC(=O)CCS[C@@H]1O[C@H](CO)[C@H](O)[C@H](O)[C@H]1O)NC(=O)[C@@H]1CCCN1C(=O)CNC(=O)[C@H](CC(N)=O)NC(=O)[C@H](CCCCNC(=O)CCS[C@@H]1O[C@H](CO)[C@H](O)[C@H](O)[C@H]1O)NC(=O)CCS[C@@H]1O[C@H](CO)[C@H](O)[C@H](O)[C@H]1O)C(=O)N[C@@H](CCC(=O)O)C(=O)N[C@H](C(=O)N[C@@H](CS)C(=O)N(C(C)=O)[C@H]1CCc2cc(OC)c(OC)c(OC)c2-c2ccc(OC)c(=O)cc21)C(C)C (I: [Mpa](βGal)K(X2)NGP[Dap]PIEV-X1 / II: [Mpa](βGal)K(X2)NGP; amide I:6-II:C) | – | – | – | inactive |
| COc1cc2c(c(OC)c1OC)-c1ccc(OC)c(=O)cc1[C@@H](NC(C)=O)CC2 [COLCHICINE] | 57% | 85% | 0.02 µM | – |
